High-throughput results deposited in PubChem by The Scripps Research Institute Molecular Screening Center.
Only some compounds are listed: those with a hit (about 1.9% of all), similar ones and a draw of the others.
DAGLB inh – DAGLB lipase inhibitors, primary screen, biochemical, fluorescence, HTS; Diacylglycerol lipase-beta (Homo sapiens), Q8NCG7; HEK293T DAGLB membrane lysate, EnzChek fluorogenic substrate; inhibition, % at 5.17 µM; actives 0.059% (n = 340,000); in the data active means inhibition above about 34%;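 further: 0% = enzyme with vehicle and 100% = wells lacking enzyme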
sPLA2-III inh – human group III sPLA2 inhibitors, primary screen, biochemical, QFRET, BODIPY PC-A2 liposome substrate; Group 3 secretory phospholipase A2 (Homo sapiens), Q9NZ20; QFRET BODIPY PC-A2 liposome hydrolysis, fluorescence; inhibition, % at 12.2 µM; actives 0.56% (n = 370,000); AID 743126, 2013;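 active means inhibition above mean plus 3 SD of compounds lying within the high and low control bounds, cut at about 19% in these data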;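 further: 0% = median of test compound wells and 100% = no enzyme DMSO wells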
PLCb3 inh – human PLC-beta3 inhibitors, primary screen, biochemical, fluorescence. Purified PLC-beta3, fluorogenic substrate. inhibition, % at 12.2 µM. actives 0.18% (n = 370,000). AID 720704, 2013;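 further: 0% = median of compound wells on plate and 100% = full blocker control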
PLCg1 inh – PLC-gamma1 enzyme inhibitors, primary screen, biochemical, fluorescence, purified enzyme; fluorogenic substrate; 1-phosphatidylinositol 4,5-bisphosphate phosphodiesterase gamma-1 (Homo sapiens), P19174; actives 0.84% (n = 370,000); inhibition, % at 12.2 µM; AID 720700, 2013; in the data active means inhibition above about 9.5%
Target sequence (P19174 whole entry, looked up): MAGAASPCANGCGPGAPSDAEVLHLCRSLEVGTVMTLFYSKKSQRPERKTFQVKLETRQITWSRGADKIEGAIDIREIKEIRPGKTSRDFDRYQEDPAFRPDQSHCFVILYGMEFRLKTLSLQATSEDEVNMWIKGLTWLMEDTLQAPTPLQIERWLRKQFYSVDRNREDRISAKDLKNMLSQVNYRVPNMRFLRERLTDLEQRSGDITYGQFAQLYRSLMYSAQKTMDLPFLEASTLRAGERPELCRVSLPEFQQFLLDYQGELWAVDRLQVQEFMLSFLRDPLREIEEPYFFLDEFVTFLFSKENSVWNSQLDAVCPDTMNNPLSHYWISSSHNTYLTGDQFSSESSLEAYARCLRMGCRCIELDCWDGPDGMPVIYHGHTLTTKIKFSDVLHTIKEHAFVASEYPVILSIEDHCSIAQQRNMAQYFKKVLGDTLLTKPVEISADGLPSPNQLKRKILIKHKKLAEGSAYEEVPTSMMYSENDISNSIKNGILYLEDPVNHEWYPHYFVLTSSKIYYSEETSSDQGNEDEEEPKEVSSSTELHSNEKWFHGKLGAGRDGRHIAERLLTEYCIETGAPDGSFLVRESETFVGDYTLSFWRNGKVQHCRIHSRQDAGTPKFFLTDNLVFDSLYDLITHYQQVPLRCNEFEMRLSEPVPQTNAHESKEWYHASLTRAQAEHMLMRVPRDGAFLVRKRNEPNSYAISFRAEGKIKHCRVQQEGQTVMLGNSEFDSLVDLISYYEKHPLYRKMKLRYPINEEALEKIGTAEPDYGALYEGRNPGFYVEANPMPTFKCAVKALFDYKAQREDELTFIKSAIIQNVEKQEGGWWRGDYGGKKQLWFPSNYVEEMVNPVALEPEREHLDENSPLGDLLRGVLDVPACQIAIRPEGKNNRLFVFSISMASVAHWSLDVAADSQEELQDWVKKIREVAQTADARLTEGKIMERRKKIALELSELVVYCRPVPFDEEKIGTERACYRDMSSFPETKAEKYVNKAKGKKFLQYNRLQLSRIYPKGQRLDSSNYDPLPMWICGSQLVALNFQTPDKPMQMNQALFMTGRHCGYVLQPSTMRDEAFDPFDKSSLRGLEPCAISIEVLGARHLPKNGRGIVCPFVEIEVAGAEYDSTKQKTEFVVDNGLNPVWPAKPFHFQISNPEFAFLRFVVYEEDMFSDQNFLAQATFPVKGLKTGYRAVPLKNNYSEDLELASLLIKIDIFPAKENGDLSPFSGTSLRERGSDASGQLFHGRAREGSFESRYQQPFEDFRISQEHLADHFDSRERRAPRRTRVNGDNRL
Tb MetRS inh – T. brucei MetRS inhibitors, primary screen, biochemical, luminescence; methionyl-tRNA synthetase (Trypanosoma brucei brucei); purified T. brucei MetRS, ATP depletion, Kinase-Glo luminescence; inhibition, % at 11.9 µM; actives 0.4% (n = 360,000);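 active means inhibition above a per-plate cutoff of the control wells' mean inhibition plus 3 SD, cut at about 5.5% in these data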;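 further: 0% = DMSO wells median and 100% = median of wells with control inhibitor compound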
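Measured by: Kinase-Glo luciferase luminescence reporting remaining unconsumed ATP. Material: purified T. brucei MetRS enzyme. Doses: 11.9 µM compound single dose, 0.9% DMSO. Medium: HEPES buffer containing pyrophosphatase, BSA, spermine, DTT. Times: 15 min preincubation, 2 h reaction, all 25 °C. Reagent: methionine, ATP and bulk E. coli tRNA.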
PLCg1 ctr – PLC-gamma1 enzyme inhibitors, counter-screen for PLC-beta3 inhibitor project, biochemical, fluorescence; inhibition, % at 12.3 µM; actives 3.1% (n = 3,300); shares compounds with PLCg1 inh; purified PLC-gamma1, fluorogenic substrate; in the data active means inhibition above about 9.5%
PLCb3 confirm – PLC-beta3 inhibitor confirmation, biochemical, fluorescence, purified enzyme. actives 1% (n = 3,300). AID 743261, 2014. fluorogenic substrate fluorescence. inhibition, % at 12.3 µM. shares compounds with PLCg1 inh
Active calls of the source: *; i = inactive; . = no result given. Unless noted, no stated cut-off is given here; in the data, active means inhibition above about 11%; inactive means the rest.

SMILES | DAGLB inh | sPLA2-III inh | PLCb3 inh | PLCg1 inh | Tb MetRS inh | PLCg1 ctr | PLCb3 confirm
COc1cc(OC)nc(Nc2nc(C(N)CCc3ccccc3)cs2)n1 (stereo not given) | . | 12 | 3 | 11* | 0 | -9 | -3
CN(C)[C@H]1CCN(c2ccc3c(c2)O[C@@H]2CCN(C2)S3(=O)=O)C1 | . | 2 | -3 | -7 | . | . | .
O=C1CCC[C@H]2C[C@H](NCCc3ccncc3)CC[C@]23CCCN13 | . | 4 | -5 | -3 | . | . | .
O=C(OCc1ccccc1Cl)c1cc([N+](=O)[O-])ccc1N1CCOCC1 | -4 | -8 | 3 | 14* | 0 | 0 | 2
O=C1C=C(c2ccc3ncccc3c2)C[C@@H](c2ccc(Cl)cc2)C1 | -2 | -17 | 0 | 11* | 0 | 0 | -1
COc1cccc(-c2noc(C3CCCN(S(=O)(=O)c4cccc(Cl)c4C)C3)n2)c1 (stereo not given) | -16 | -4 | 1 | 12* | 0 | -2 | 1
O=[N+]([O-])c1ccc(N2CCCC2)cc1N1CCCC1 | 6 | 7 | 4 | 9.6* | -1 | -5 | -3
Nc1[nH]c(C(=O)c2ccccc2)c(-c2ccccn2)c1C(=O)c1c[nH]c2ccccc12 | . | 2 | -25 | -19 | . | . | .
COc1cccc(Cn2cc(COC(=O)N(C)Cc3ccccc3)nn2)c1 | . | 2 | 0 | 0 | . | . | .
C[C@@H](NC(=O)c1ccc(C#Cc2cccc(F)c2)cn1)C(C)(C)O | . | 7 | -13 | -6 | . | . | .
COc1ccc(C(=O)CSc2nnc(-c3cccs3)o2)cc1OC | . | -12 | 0 | -2 | . | . | .
CCn1c(SCC(=O)Nc2ccccc2OC)nc2ccccc2c1=O | 0 | 3 | 4 | 11* | -2 | -9 | -5
COc1ccc(/C=N/NC2=NCCCCC2)cc1 | 0 | 6 | 1 | 10* | 0 | -2 | 1
C=CCc1cccc(/C=N/n2cnnc2)c1O | 0 | -5 | -32 | -25 | -1 | . | .
COC(=O)CC[C@@H](/C=C/C(=O)OC(C)(C)C)Sc1ccc(C(C)(C)C)cc1 | . | 0 | 3 | 4 | . | . | .
CCC(=O)NCCc1nc2ccccc2n1Cc1ccc(C)cc1 | -1 | 4 | -2 | 19* | 0 | -8 | -5
CCCN(C(=O)CCNC(=O)Cn1cnc2ccccc2c1=O)c1cccc(C)c1 | 0 | 13 | -3 | 11* | -1 | -4 | -4
C/C(=N/NC(=O)c1cc(-c2cccc([N+](=O)[O-])c2)n[nH]1)c1cccc(O)c1 | 1 | 0 | 7 | 14* | 0 | -2 | -2
N#Cc1ccccc1CSc1ccccn1 | 0 | 5 | 11* | 9 | -1 | -6 | -8
CCOc1ccc(-n2c(COc3ccccc3)nnc2SCC(=O)Nc2ccc3c(c2)OCCO3)cc1 | . | -29 | 2 | 3 | . | . | .
O=C(CCn1c(=S)oc2ccccc21)Nc1cccc(O)c1 | 0 | -4 | 12* | 8 | 0 | -4 | -5
O=c1c2[nH]c3ccccc3c2ncn1CCN1CCOCC1 | 3 | 10 | 6 | 9.6* | 0 | 1 | -1
CC1CCCCC1N(C(=O)c1cc(C2CC2)on1)C1CCCCC1 (stereo not given) | . | 3 | -2 | 0 | . | . | .
CCNC(=O)OC[C@H]1O[C@H](C#Cc2ccc(C(C)(C)C)cc2)C=C[C@H]1OC(C)=O | . | 1 | -3 | -1 | . | . | .
CCN1CCCCC(NC(=O)c2ccc(Cl)cc2Cl)C1=O (stereo not given) | . | 8 | -2 | 0 | . | . | .
SMILES | DAGLB inh | sPLA2-III inh | PLCb3 inh | PLCg1 inh | Tb MetRS inh | PLCg1 ctr | PLCb3 confirm
Cc1cccc(-c2cccc3c4c([nH]c23)[C@@H]2C[C@H](N(C)C(=O)C3CCCCC3)[C@H]([C@H](C)O)CN2CC4)c1 | . | 3 | -49 | -40 | . | . | .
COC(=O)CCCCCCCCCC[N+]1(C)CCCCC1 | -3 | -2 | 11* | 4 | -1 | -4 | 4
C/C(C=NNC(=O)CSc1nnc(-c2ccc(Cl)cc2)n1-c1ccc(C)cc1)=C\c1ccccc1 | . | 9 | 7 | 4 | . | . | .
CN1C=CC(=C[N+](=O)[O-])N(C)C1=O | . | 0 | 6 | 12* | 0 | -3 | -3
CS(=O)(=O)N(Cc1ccccc1)c1ccc(C(=O)NC2CCCCC2O)cc1 (stereo not given) | 1 | -1 | 4 | 9.5* | 1 | 0 | -3
NC(=O)CSc1nnc(-c2ccccn2)n1Cc1ccco1 | -1 | 6 | 0 | 0 | 0 | . | .
CC(=O)N1CCN(C(=O)c2ccc(Oc3ccccc3)cc2)CC1 | 1 | 5 | 3 | 5 | 0 | . | .
CCOc1ccc(NC(=O)CN(C)C(=O)c2ccc(C)o2)cc1OCC | 0 | 8 | -1 | 15* | -1 | 5 | 3
CCc1ccc(-n2ncc(Cl)c(Oc3ccc(OC)cc3)c2=O)cc1 | . | -6 | -6 | -8 | . | . | .
CCCCNC(=S)NNC(=O)c1csc(CC)c1 | 0 | 8 | 14* | -2 | 0 | -7 | 13*
O=C(NCC(=O)N(c1ccccc1)C(C(=O)NC1CCCC1)c1cccnc1)c1ccco1 (stereo not given) | -2 | 16 | 8 | 10* | -1 | -6 | -7
CC12CCC(=O)N1C(C(=O)Nc1cc(S(=O)(=O)N3CCCCCC3)ccc1OCC(F)(F)F)CS2 (stereo not given) | -3 | -11 | -3 | 11* | 0 | -2 | 2
CCN(CC)C(=O)c1cc2c(=O)n3ccccc3nc2s1 | 0 | 9 | i | i | 0 | . | .
O=[N+]([O-])c1ccccc1CNC1CCCCCC1 | -2 | 3 | 3 | 2 | -1 | . | .
CC(C)(C)c1cc(C(=O)CCN2CCOCC2)cc(C(C)(C)C)c1O | 18 | 16 | -2 | 13* | -1 | -6 | -5
CCCCNC(=S)NNC(=O)c1csc(C)c1 | 3 | 17 | 23* | 3 | 0 | -5 | 16*
